Measured values reported in ChEMBL document CHEMBL1944627, “[¹⁸F]GE-180: a novel fluorine-18 labelled PET tracer for imaging Translocator protein 18 kDa (TSPO)” (Bioorg Med Chem Lett, 2012).

Experiments:
Brain = experiment: Biodistribution in Sprague-Dawley rat whole brain at 1 to 3 MBq, iv after 2 mins by gamma counting; assay type: ADME, organism-based; settings: in vivo
Procedure, shortened: (§1)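 Tracer formulated in Dulbecco's PBS and given iv, about 1–3 MBq at 10 MBq/mL, under 4% isoflurane, to naive rats (n = 3). Animals were killed at set times after injection. Brain was dissected into regions including striatum and olfactory bulbs, and activity was counted by gamma counter. Values are % id/g, and regional ratios were taken between times or regions.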

Rattus norvegicus = experiment: Biodistribution in Sprague-Dawley rat olfactory bulbs at 1 to 3 MBq, iv after 30 mins by gamma counting; assay type: ADME, organism-based, Olfactory bulb; settings: in vivo, 0.5 h; procedure, shortened: as §1
[1] = Metabolic stability in Sprague-Dawley rat brain assessed as compound remaining at 1 to 3 MBq, iv after 60 mins by HPLC analysis; assay type: ADME, organism-based; settings: read-out: Stability
Procedure, shortened: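 Radiotracer was injected iv into rats. Brain and plasma were sampled at 10, 30 and 60 min post injection to follow metabolic fate. Brain radioactivity at 60 min is expressed as % parent tracer remaining.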

[2] = Ratio of drug uptake in olfactory bulb to striatum in Sprague-Dawley rat at 1 to 3 MBq, iv after 30 mins by gamma counting; settings: in vivo, 0.5 h
[3] = Ratio of drug uptake in striatum in Sprague-Dawley rat at 1 to 3 MBq, iv after 2 mins to drug uptake in striatum in Sprague-Dawley rat at 1 to 3 MBq, iv after 30 mins; settings: in vivo
Translocator protein = Translocator protein (Rattus norvegicus, UniProt P16257); experiment: Displacement of [3H]PK11195 from TSPO receptor in Wistar rat heart homogenate after 15 mins; assay type: tissue-based
Translocator protein, sequence (P16257 whole entry, looked up): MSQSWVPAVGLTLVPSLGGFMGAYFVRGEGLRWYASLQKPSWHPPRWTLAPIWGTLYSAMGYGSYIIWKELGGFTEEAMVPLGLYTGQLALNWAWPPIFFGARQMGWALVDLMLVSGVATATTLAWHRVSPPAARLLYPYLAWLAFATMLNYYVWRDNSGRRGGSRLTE

[4] = Lipophilicity, log D of the compound at pH 7.4; assay type: physicochemical; settings: buffer
[5] = Metabolic stability in Sprague-Dawley rat brain assessed as compound remaining at 1 to 3 MBq, iv after 30 mins by HPLC analysis; assay type: ADME, organism-based; settings: read-out: Stability

`O=C(C1CCCc2c1c1ccccc1n2CC[18F])N1CCCCCC1` (stereo not drawn) showed a Drug uptake (Brain) of 0.45 % ID/g, a Drug uptake (Rattus norvegicus) of 0.33 % ID/g and a remaining at 1 h [1] of 79%. For the same molecule, the Ratio [2] was 4.13 and the Ratio [3] was 5.38.

With `CCN(CC)C(=O)[C@H]1CCCc2c1c1c(OC)cccc1n2CC[18F]` the Drug uptake (Brain) was 0.53 % ID/g, the Drug uptake (Rattus norvegicus) was 0.45 % ID/g and the remaining at 1 h [1] was 94%.

For `CN(Cc1ccccc1)C(=O)C1CCCc2c1c1ccccc1n2CC[18F]` (stereo not drawn), the Drug uptake (Brain) was 0.55 % ID/g, the Drug uptake (Rattus norvegicus) was 0.34 % ID/g and the remaining at 1 h [1] was 81%. It also gave a Ratio [2] of 3.4 and a Ratio [3] of 4.7.

`CCCCCCN(CCCCCC)C(=O)C1CCCc2c1c1ccccc1n2CCF` (racemic) showed a Ki (Translocator protein) of 0.7 nM and a logD [4] of 2.13.

For `CCCCCCN(CCCCCC)C(=O)C1CCCc2c1c1ccccc1n2CC[18F]` (stereo not drawn), the Drug uptake (Brain) was 0.06 % ID/g, the Drug uptake (Rattus norvegicus) was 0.1 % ID/g and the Ratio [2] was 1.11. For the same molecule, the Ratio [3] was 0.44.

`CN(Cc1ccccc1)C(=O)C1CCCc2c1c1ccccc1n2CCF` (racemic) showed a Ki (Translocator protein) of 1.3 nM and a logD [4] of 2.42.

Work on `CC(C)N(C)C(=O)C1CCCc2c1c1ccccc1n2CCF` (racemic) yielded a Ki (Translocator protein) of 4 nM and a logD [4] of 2.2.

Work on `CCCN(CCC)C(=O)C1CCCc2c1c1ccccc1n2CCF` (racemic) yielded a Ki (Translocator protein) of 0.7 nM and a logD [4] of 2.98.

For `CCN(CC)C(=O)[C@@H]1CCCc2c1c1c(OC)cccc1n2CC[18F]`, the Drug uptake (Brain) was 0.53 % ID/g and the Drug uptake (Rattus norvegicus) was 0.23 % ID/g.

`CCN(CC)C(=O)C1CCCc2c1c1ccc(F)cc1n2CC[18F]` (stereo not drawn) showed a Drug uptake (Brain) of 0.52 % ID/g, a Drug uptake (Rattus norvegicus) of 0.48 % ID/g and a Ratio [2] of 1.92. It also gave a Ratio [3] of 1.8.

In the case of `CCN(CC)C(=O)C1CCCc2c1c1ccc(OC)cc1n2CCF` (racemic), the Ki (Translocator protein) is reported as 5.5 nM and the logD [4] is reported as 2.41.

For `CCN(CC)C(=O)C1CCCc2c1c1cc(OC)ccc1n2CC[18F]` (stereo not drawn), the Drug uptake (Brain) was 0.39 % ID/g, the Drug uptake (Rattus norvegicus) was 0.31 % ID/g and the remaining at 1 h [1] was 76%. It also gave a Ratio [2] of 3.88 and a Ratio [3] of 4.25.

In the case of `CCN(CC)C(=O)C1CCCc2c1c1cc(F)c(OC)cc1n2CCF` (racemic), the Ki (Translocator protein) is reported as 3.1 nM and the logD [4] is reported as 2.08.

For `CCN(CC)C(=O)C1CCCc2c1c1cc(OC)c(F)cc1n2CC[18F]` (stereo not drawn), the Drug uptake (Brain) was 0.29 % ID/g, the Drug uptake (Rattus norvegicus) was 0.21 % ID/g and the Ratio [2] was 3.5. The Ratio [3] was 4.17.

`O=C(C1CCCc2c1c1ccccc1n2CCF)N1CCCCCC1` (racemic) showed a Ki (Translocator protein) of 4.4 nM and a logD [4] of 2.35.

Work on `CCN(CC)C(=O)C1CCCc2c1c1ccc(F)cc1n2CCF` (racemic) yielded a Ki (Translocator protein) of 1.05 nM.

In the case of `CCN(CC)C(=O)C1CCCc2c1c1ccccc1n2CC[18F]` (stereo not drawn), the Drug uptake (Brain) is reported as 0.53 % ID/g, the Drug uptake (Rattus norvegicus) is reported as 0.39 % ID/g and the remaining at 1 h [1] is reported as 62%. The Ratio [2] was 3.25 and the Ratio [3] was 4.08.

`CCOc1ccc2c(c1)c1c(n2CC[18F])CCCC1C(=O)N(CC)CC` (stereo not drawn) showed a Drug uptake (Brain) of 0.33 % ID/g, a Drug uptake (Rattus norvegicus) of 0.25 % ID/g and a Ratio [2] of 2.5. The Ratio [3] was 3.

Molecule `O=C(C1CCCc2c1c1ccccc1n2CC[18F])N1CCCCC1` (stereo not drawn) has a Drug uptake (Brain) of 0.51 % ID/g, a Drug uptake (Rattus norvegicus) of 0.25 % ID/g and a remaining at 1 h [1] of 83%.

`CCN(CC)C(=O)C1CCCc2c1c1cc(F)c(OC)cc1n2CC[18F]` (stereo not drawn) showed a Drug uptake (Brain) of 0.33 % ID/g, a Drug uptake (Rattus norvegicus) of 0.25 % ID/g and a Ratio [2] of 2.78. The Ratio [3] was 3.

With `CCN(CC)C(=O)C1CCCc2c1c1cc(OC)c(F)cc1n2CCF` (racemic) the Ki (Translocator protein) was 1.5 nM and the logD [4] was 2.38.

In the case of `CCN(CC)C(=O)C1CCCc2c1c1c(OC)cc(OC)cc1n2CCF` (racemic), the Ki (Translocator protein) is reported as 4.34 nM and the logD [4] is reported as 1.95.

In the case of `CCN(CC)C(=O)C1CCCc2c1c1ccc(OC)cc1n2CC[18F]` (stereo not drawn), the Drug uptake (Brain) is reported as 0.36 % ID/g, the Drug uptake (Rattus norvegicus) is reported as 0.39 % ID/g and the Ratio [2] is reported as 4.33. For the same molecule, the Ratio [3] was 4.

With `O=C(C1CCCc2c1c1ccccc1n2CCF)N1CCCCC1` (racemic) the Ki (Translocator protein) was 18.3 nM and the logD [4] was 2.53.

Molecule `CC(C)N(C)C(=O)C1CCCc2c1c1cc(F)ccc1n2CCF` (racemic) has a Ki (Translocator protein) of 8.23 nM and a logD [4] of 2.72.

With `CCN(CC)C(=O)C1CCCc2c1c1cc(OC)ccc1n2CCF` (racemic) the Ki (Translocator protein) was 1.9 nM and the logD [4] was 2.71.

`O=C(C1CCCc2c1c1ccccc1n2CCF)N1CCCC1` (racemic) showed a Ki (Translocator protein) of 503 nM and a logD [4] of 2.18.

Work on `CCCN(CC)C(=O)C1CCCc2c1c1ccccc1n2CCF` (racemic) yielded a Ki (Translocator protein) of 0.38 nM.

Work on `CN(Cc1ccccc1)C(=O)C1CCCc2c1c1cc(F)ccc1n2CCF` (racemic) yielded a Ki (Translocator protein) of 1.45 nM and a logD [4] of 3.1.

Molecule `CCN(Cc1ccccc1)C(=O)C1CCCc2c1c1ccccc1n2CC[18F]` (stereo not drawn) has a Drug uptake (Brain) of 0.48 % ID/g, a Drug uptake (Rattus norvegicus) of 0.34 % ID/g and a remaining at 1 h [1] of 76%. For the same molecule, the Ratio [2] was 3.4 and the Ratio [3] was 4.3.

In the case of `CC(C)N(C)C(=O)C1CCCc2c1c1ccccc1n2CC[18F]` (stereo not drawn), the Drug uptake (Brain) is reported as 0.53 % ID/g, the Drug uptake (Rattus norvegicus) is reported as 0.35 % ID/g and the remaining at 1 h [1] is reported as 74%. For the same molecule, the Ratio [2] was 3.18 and the Ratio [3] was 4.54.

`O=C(C1CCCc2c1c1ccccc1n2CCF)N1CCOCC1` (racemic) gave a Ki (Translocator protein) of 607 nM and a logD [4] of 1.53.

Work on `CCN(CC)C(=O)C1CCCc2c1c1c(OC)cccc1n2CCF` (racemic) yielded a Ki (Translocator protein) of 2.4 nM and a logD [4] of 2.95.

In the case of `CCCN(CC)C(=O)C1CCCc2c1c1ccccc1n2CC[18F]` (stereo not drawn), the Drug uptake (Brain) is reported as 0.45 % ID/g, the Drug uptake (Rattus norvegicus) is reported as 0.46 % ID/g and the Ratio [2] is reported as 2.09. It also gave a Ratio [3] of 1.77.

`COc1ccc(OC)c(CN(C(=O)CF)c2ccccc2Oc2ccccc2)c1` showed a remaining at 1 h [1] of 91%.

`O=C(NCc1ccccc1)C1CCCc2c1c1ccccc1n2CCF` (racemic) gave a Ki (Translocator protein) of 28.6 nM and a logD [4] of 2.47.

For `CCN(CC)C(=O)C1CCCc2c1c1cc(O)ccc1n2CCF` (racemic), the Ki (Translocator protein) was 135 nM and the logD [4] was 1.7.

For `CCN(CC)C(=O)C1Sc2ccccc2-c2c1c1ccccc1n2CCF` (stereo not drawn), the Ki (Translocator protein) was 0.67 nM, the Drug uptake (Rattus norvegicus) was 0.17 % ID/g and the remaining at 0.5 h [5] was 95%. For the same molecule, the Ratio [2] was 1.42 and the Ratio [3] was 2.16.

Work on `CCN(CC)C(=O)C1CCCc2c1c1ccccc1n2CCF` (racemic) yielded a Ki (Translocator protein) of 5.4 nM and a logD [4] of 2.78.

`O=C(C1CCCc2c1c1ccccc1n2CC[18F])N1CCCC1` (stereo not drawn) gave a Drug uptake (Brain) of 0.34 % ID/g and a Drug uptake (Rattus norvegicus) of 0.12 % ID/g.

For `CCOc1ccc2c(c1)c1c(n2CCF)CCCC1C(=O)N(CC)CC` (racemic), the Ki (Translocator protein) was 3.1 nM and the logD [4] was 2.56.

Work on `CCN(CC)C(=O)C1CCCc2c1c1cc(F)ccc1n2CC[18F]` (stereo not drawn) yielded a Drug uptake (Brain) of 0.56 % ID/g, a Drug uptake (Rattus norvegicus) of 0.41 % ID/g and a remaining at 1 h [1] of 84%.

`CCN(CC)C(=O)C1CCCc2c1c1cc(F)ccc1n2CCF` (racemic) showed a Ki (Translocator protein) of 3.8 nM and a logD [4] of 2.37.

In the case of `CCC(C)N([11CH3])C(=O)c1cc2ccccc2c(-c2ccccc2Cl)n1` (stereo not drawn), the Drug uptake (Brain) is reported as 0.28 % ID/g, the Drug uptake (Rattus norvegicus) is reported as 0.21 % ID/g and the remaining at 1 h [1] is reported as 100%.

Work on `CCN(CC)C(=O)C1CCCc2c1c1c(OC)cccc1n2CC[18F]` (racemic) yielded a Drug uptake (Brain) of 0.52 % ID/g, a Drug uptake (Rattus norvegicus) of 0.36 % ID/g and a remaining at 1 h [1] of 90%.

With `CC(C)N(C(=O)C1CCCc2c1c1ccccc1n2CC[18F])C(C)C` (stereo not drawn) the Drug uptake (Brain) was 0.48 % ID/g, the Drug uptake (Rattus norvegicus) was 0.25 % ID/g and the remaining at 1 h [1] was 43%. The Ratio [2] was 2.78 and the Ratio [3] was 5.11.

Molecule `CCN(CC)C(=O)C1CCCc2c1c1c(F)cccc1n2CC[18F]` (stereo not drawn) has a Drug uptake (Brain) of 0.5 % ID/g, a Drug uptake (Rattus norvegicus) of 0.51 % ID/g and a remaining at 1 h [1] of 93%.

With `CCCN(CCC)C(=O)C1CCCc2c1c1ccccc1n2CC[18F]` (stereo not drawn) the Drug uptake (Brain) was 0.49 % ID/g, the Drug uptake (Rattus norvegicus) was 0.4 % ID/g and the Ratio [2] was 2.2. For the same molecule, the Ratio [3] was 2.39.

In the case of `CCN(Cc1ccccc1)C(=O)C1CCCc2c1c1ccccc1n2CCF` (racemic), the Ki (Translocator protein) is reported as 0.73 nM and the logD [4] is reported as 2.84.

Molecule `CN(C)C(=O)C1CCCc2c1c1ccccc1n2CCF` (racemic) has a Ki (Translocator protein) of 502 nM and a logD [4] of 1.7.

With `CC(C)N(C(=O)C1CCCc2c1c1ccccc1n2CCF)C(C)C` (racemic) the Ki (Translocator protein) was 1.7 nM and the logD [4] was 2.28.

`COc1ccc(OC)c(CN(C(=O)C[18F])c2ccccc2Oc2ccccc2)c1` gave a Drug uptake (Brain) of 0.74 % ID/g and a Drug uptake (Rattus norvegicus) of 0.49 % ID/g.

Work on `CCCN(C)C(=O)C1CCCc2c1c1ccccc1n2CC[18F]` (stereo not drawn) yielded a Drug uptake (Brain) of 0.39 % ID/g, a Drug uptake (Rattus norvegicus) of 0.25 % ID/g and a Ratio [2] of 2.5. For the same molecule, the Ratio [3] was 3.5.

Molecule `CCCN(C)C(=O)C1CCCc2c1c1ccccc1n2CCF` (racemic) has a Ki (Translocator protein) of 2.2 nM and a logD [4] of 1.99.
